Laboratory results taken from ChEMBL document CHEMBL4002589, “Tri- and Tetrasubstituted Pyridinylimidazoles as Covalent Inhibitors of c-Jun N-Terminal Kinase 3” (J Med Chem, 2017).

Legend:
[1] = molecular target: Casein kinase I isoform gamma-2 (Homo sapiens) (UniProt P78368); test: Inhibition of CK1 gamma2 (unknown origin) assessed as residual activity at 1 uM relative to control
How it was run: (§1)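 Each inhibitor is tested at a single concentration, 1 µM or 0.5 µM depending on the compound. Results are reported as residual kinase activity.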

[2] = molecular target: Dual specificity protein kinase CLK4 (Homo sapiens) (UniProt Q9HAZ1); test: Inhibition of CLK4 (unknown origin) assessed as residual activity at 1 uM relative to control; how it was run: as §1
Dual specificity protein kinase CLK4 (Homo sapiens), sequence (Q9HAZ1 whole entry, looked up): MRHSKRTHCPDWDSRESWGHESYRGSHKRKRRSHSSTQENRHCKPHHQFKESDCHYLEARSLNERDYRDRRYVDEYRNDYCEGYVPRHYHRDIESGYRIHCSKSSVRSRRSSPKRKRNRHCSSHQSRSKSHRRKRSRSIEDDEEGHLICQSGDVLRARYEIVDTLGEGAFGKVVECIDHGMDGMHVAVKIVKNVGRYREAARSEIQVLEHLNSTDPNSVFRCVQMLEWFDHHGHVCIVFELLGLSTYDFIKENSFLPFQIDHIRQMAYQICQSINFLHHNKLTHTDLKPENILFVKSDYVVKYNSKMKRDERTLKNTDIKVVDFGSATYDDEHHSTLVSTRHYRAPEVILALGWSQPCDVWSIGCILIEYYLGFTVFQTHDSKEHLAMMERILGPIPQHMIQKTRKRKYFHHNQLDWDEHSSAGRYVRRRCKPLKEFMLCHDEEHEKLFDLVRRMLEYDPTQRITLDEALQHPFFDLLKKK

[3] = molecular target: Mitogen-activated protein kinase kinase kinase 11 (Homo sapiens) (UniProt Q16584); test: Inhibition of MAP3K11 (unknown origin) assessed as residual activity at 1 uM relative to control; how it was run: as §1
Mitogen-activated protein kinase kinase kinase 11 (Homo sapiens), sequence (Q16584 whole entry, looked up): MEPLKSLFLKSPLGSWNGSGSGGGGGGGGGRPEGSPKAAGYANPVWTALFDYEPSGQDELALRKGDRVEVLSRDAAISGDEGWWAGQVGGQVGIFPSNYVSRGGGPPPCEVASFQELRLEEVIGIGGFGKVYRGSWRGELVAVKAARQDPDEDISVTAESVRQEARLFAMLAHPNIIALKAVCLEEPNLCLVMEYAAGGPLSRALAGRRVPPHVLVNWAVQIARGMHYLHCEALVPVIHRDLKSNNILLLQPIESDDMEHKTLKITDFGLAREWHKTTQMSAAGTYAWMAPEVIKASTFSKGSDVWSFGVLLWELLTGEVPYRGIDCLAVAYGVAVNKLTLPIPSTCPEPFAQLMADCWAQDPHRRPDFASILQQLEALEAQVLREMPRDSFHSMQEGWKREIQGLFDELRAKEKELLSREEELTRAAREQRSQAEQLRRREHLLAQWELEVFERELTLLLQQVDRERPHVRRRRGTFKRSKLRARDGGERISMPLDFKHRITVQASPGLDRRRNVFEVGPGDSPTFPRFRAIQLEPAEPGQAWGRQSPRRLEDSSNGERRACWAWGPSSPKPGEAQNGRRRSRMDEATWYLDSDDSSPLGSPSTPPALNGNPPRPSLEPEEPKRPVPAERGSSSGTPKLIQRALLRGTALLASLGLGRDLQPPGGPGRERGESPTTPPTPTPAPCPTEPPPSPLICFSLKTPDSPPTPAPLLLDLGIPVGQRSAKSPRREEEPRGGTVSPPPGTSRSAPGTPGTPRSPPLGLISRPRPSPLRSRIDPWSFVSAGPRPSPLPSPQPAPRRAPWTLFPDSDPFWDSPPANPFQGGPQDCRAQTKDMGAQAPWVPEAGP

[4] = molecular target: T1, Dual specificity mitogen-activated protein kinase kinase 7 (Homo sapiens) (UniProt O14733); test: Inhibition of full length human GST-HIS tagged MKK7 expressed in Sf9 cells assessed as residual activity at 1 uM relative to control; how it was run: as §1
T1 sequence (whole entry): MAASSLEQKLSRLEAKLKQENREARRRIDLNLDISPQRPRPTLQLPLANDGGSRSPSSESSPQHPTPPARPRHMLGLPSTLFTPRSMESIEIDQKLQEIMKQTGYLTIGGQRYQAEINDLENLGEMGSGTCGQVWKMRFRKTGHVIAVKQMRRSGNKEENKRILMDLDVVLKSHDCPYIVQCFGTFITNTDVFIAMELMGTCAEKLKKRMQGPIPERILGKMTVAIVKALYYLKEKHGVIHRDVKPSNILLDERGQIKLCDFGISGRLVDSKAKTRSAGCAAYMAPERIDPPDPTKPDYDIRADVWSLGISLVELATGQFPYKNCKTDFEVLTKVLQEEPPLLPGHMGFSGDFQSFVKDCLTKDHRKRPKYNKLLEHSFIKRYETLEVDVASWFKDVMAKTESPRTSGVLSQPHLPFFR

[5] = molecular target: T2, Serine/threonine-protein kinase Sgk1 (Homo sapiens) (UniProt O00141); test: Inhibition of full length human GST-tagged SGK1 expressed in Sf9 cells assessed as residual activity at 1 uM relative to control; how it was run: as §1
T2 sequence (whole entry): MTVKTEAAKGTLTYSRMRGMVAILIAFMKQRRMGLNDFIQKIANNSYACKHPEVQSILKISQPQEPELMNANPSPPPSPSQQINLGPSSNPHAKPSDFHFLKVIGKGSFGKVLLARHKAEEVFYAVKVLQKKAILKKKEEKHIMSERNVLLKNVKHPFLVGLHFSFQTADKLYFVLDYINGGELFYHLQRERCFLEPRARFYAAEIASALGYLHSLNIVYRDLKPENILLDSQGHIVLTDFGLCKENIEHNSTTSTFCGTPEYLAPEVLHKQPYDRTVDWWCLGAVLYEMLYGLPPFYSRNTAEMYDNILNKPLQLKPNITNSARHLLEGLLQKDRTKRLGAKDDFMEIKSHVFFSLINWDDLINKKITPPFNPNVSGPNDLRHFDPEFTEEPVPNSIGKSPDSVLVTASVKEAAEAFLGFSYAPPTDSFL

[6] = molecular target: Mitogen-activated protein kinase kinase kinase 20 (Homo sapiens) (UniProt Q9NYL2); test: Inhibition of ZAK (unknown origin) assessed as residual activity at 1 uM relative to control; how it was run: as §1
Mitogen-activated protein kinase kinase kinase 20 (Homo sapiens), sequence (Q9NYL2 2-800 limits assumed): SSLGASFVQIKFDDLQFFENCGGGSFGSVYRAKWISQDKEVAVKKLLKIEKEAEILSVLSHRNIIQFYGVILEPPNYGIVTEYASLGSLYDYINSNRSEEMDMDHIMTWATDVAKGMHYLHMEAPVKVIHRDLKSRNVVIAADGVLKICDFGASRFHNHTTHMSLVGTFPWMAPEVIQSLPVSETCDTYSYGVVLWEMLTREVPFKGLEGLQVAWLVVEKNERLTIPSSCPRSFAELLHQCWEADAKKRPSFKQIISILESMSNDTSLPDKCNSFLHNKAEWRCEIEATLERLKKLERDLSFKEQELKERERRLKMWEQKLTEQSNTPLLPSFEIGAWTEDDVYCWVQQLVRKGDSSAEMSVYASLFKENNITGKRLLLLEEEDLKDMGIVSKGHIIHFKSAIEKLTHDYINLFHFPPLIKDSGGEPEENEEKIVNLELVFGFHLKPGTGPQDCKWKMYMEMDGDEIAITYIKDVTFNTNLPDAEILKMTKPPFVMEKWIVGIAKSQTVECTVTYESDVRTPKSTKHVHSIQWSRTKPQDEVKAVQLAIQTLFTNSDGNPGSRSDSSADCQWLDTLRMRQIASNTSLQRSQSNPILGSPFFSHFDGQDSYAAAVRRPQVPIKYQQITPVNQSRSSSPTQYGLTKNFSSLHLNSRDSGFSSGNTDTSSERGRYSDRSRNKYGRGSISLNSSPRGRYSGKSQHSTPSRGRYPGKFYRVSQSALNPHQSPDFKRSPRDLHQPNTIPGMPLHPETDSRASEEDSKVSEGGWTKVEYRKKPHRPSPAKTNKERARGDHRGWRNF

[7] = Drug metabolism in human liver microsomes at 100 uM preincubated with NADPH regenerating system for 5 mins followed by addition of liver microsomes measured after 190 mins by LC-MS analysis; format: ADME, microsome; details: read-out: Drug metabolism

Casein kinase I isoform gamma-2 (Homo sapiens), sequence (P78368 whole entry, looked up, canonical isoform): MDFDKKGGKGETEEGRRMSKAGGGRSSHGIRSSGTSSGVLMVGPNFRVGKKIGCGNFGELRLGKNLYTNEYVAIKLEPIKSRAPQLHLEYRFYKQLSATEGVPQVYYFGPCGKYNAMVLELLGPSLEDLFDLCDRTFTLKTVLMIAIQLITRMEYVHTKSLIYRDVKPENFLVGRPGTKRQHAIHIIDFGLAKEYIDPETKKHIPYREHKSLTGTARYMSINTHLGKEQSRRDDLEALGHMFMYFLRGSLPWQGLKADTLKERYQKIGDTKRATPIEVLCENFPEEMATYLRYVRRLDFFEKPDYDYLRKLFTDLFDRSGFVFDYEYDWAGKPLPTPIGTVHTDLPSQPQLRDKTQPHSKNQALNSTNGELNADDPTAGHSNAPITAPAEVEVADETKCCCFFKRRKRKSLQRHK

Activity [1]: 10 to 29%
Activity [2]: 10 to 29%
Activity [3]: 10 to 29%
Activity [4]: 10 to 29%
Activity [5]: 10 to 29%
Activity [6]: 10 to 29%
metabolised at 190 min, 100 µM [7]: 31%
Structure (SMILES): C=CC(=O)Nc1cccc(C(=O)Nc2ccc(Nc3cc(-c4[nH]c(SC)nc4C)ccn3)cc2)c1
